Measured values: publication PMC9178606 (ACS Omega, 2022)
Values belong to the molecule of their own block, whether it stands above or below them.

How the values were obtained:
α-amylase = biological target: T1, α-amylase (Homo sapiens, UniProt P04746); experiment: In vitro α-amylase inhibitory activity; type: biochemical
T1 sequence (P04746 16-511): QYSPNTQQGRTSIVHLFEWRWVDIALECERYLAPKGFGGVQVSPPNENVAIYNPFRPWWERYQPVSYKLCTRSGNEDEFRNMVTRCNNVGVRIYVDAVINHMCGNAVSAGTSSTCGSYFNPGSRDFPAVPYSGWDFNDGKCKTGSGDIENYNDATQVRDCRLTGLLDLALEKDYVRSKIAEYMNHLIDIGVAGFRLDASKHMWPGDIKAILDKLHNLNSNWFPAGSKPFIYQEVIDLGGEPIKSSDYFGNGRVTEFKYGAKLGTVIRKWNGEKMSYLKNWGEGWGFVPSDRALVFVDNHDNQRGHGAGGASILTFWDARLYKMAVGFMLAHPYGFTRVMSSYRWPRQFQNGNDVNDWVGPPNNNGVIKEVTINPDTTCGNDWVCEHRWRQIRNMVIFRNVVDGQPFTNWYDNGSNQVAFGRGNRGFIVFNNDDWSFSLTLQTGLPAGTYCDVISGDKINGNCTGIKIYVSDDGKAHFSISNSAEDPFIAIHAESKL
How it was run: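 Labtest amylase substrate (diluted 1:1 in water) added; first read at 620 nm after 8 min. Final read after another 5 min at 37 °C. Inhibition calculated from the change between initial and final absorbance relative to control; IC50 from standard curve.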

collagenase = experiment: Anti-proteases assay; type: biochemical; settings: mean of two determinations ± SD
How it was run: (§1)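 Enzyme preincubated with test compound (5−75 μg/mL) for 15 min at 37 °C, then 1% casein substrate added for 30 min at 37 °C. Reaction stopped with 5% trichloroacetic acid and centrifuged (12,000 rpm, 15 min). Filtrate absorbance read at 280 nm. Percent inhibition taken against control; IC50 from standard curve. Protease inhibitor cocktail was the positive control.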

hsPLA2-G-X = biological target: T2, hsPLA2-G-X (Homo sapiens, UniProt O15496); experiment: Anti-phospholipases colorimetric assay, hsPLA2-G-X; type: biochemical
T2 sequence (O15496 43-165): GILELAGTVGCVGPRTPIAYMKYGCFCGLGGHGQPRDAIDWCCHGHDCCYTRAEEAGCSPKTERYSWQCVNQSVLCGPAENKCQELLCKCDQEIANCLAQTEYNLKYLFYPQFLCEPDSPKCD
How it was run: (§2)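 Test compound solutions (5−50 μg/mL) mixed with hsPLA2 solution (20 μg/mL, stock) and held 20 min at room temperature. Substrate added: 3.5 mM lecithin, 10 mM CaCl2, 3 mM sodium taurodeoxycholate, 100 mM NaCl, 0.055 mM phenol red, pH 7.6. Hydrolysis followed at 558 nm for 5 min. Percent inhibition taken against a no-compound control; IC50 from standard calibration curves.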

LoVo cells = experiment: Cytotoxicity assay; type: cell-based; settings: Homo sapiens, 24 h; for viability at 200 µg/mL: read-out: % of Viable cells, LoVo cell line of CRC; for IC50: read-out: IC50 LoVo cell line of CRC
How it was run: (§3)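 Cells exposed 24 h at 37 °C in 5% CO2 to test compound (final 25, 50, 75, 100, 200, 400 μg/mL) in DMEM with 10% FBS. Lactate dehydrogenase released into supernatant measured by end-point assay, OD 550 nm. Viability expressed as percent of medium-only control; 0.1% Triton X-100 was the positive control. Single-point viability at 200 μg/mL, mean ± SD (n = 2). IC50 from viability-versus-concentration plot.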

cathepsin-B = cathepsin-B (Homo sapiens, UniProt P07858); experiment: Anti-proteases assay; type: biochemical
How it was run: as §1

α-glucosidase = α-glucosidase (Saccharomyces cerevisiae, UniProt P53341); experiment: In vitro α-glucosidase inhibitory activity; type: biochemical, Saccharomyces cereviseae
Sequence of α-glucosidase (P53341 whole entry): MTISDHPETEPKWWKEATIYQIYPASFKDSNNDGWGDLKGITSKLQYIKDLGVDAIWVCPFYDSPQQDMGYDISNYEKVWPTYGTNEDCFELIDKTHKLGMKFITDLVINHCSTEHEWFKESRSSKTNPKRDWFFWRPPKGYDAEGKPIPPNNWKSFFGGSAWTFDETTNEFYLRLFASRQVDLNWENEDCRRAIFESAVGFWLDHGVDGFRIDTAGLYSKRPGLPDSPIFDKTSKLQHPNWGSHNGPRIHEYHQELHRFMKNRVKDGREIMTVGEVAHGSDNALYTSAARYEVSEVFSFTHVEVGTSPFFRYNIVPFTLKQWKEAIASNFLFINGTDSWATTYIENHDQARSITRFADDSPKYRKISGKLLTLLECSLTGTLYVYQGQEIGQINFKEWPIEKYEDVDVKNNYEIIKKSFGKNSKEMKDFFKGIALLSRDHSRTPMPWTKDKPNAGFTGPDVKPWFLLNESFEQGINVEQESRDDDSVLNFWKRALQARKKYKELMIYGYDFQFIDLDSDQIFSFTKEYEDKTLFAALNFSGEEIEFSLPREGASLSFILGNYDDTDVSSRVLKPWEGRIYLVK

xanthine oxidoreductase = xanthine oxidoreductase (Bos taurus, UniProt P80457); experiment: In vitro xanthine oxidoreductase inhibitory activity; type: biochemical
Sequence of xanthine oxidoreductase (P80457 2-1332 limits assumed): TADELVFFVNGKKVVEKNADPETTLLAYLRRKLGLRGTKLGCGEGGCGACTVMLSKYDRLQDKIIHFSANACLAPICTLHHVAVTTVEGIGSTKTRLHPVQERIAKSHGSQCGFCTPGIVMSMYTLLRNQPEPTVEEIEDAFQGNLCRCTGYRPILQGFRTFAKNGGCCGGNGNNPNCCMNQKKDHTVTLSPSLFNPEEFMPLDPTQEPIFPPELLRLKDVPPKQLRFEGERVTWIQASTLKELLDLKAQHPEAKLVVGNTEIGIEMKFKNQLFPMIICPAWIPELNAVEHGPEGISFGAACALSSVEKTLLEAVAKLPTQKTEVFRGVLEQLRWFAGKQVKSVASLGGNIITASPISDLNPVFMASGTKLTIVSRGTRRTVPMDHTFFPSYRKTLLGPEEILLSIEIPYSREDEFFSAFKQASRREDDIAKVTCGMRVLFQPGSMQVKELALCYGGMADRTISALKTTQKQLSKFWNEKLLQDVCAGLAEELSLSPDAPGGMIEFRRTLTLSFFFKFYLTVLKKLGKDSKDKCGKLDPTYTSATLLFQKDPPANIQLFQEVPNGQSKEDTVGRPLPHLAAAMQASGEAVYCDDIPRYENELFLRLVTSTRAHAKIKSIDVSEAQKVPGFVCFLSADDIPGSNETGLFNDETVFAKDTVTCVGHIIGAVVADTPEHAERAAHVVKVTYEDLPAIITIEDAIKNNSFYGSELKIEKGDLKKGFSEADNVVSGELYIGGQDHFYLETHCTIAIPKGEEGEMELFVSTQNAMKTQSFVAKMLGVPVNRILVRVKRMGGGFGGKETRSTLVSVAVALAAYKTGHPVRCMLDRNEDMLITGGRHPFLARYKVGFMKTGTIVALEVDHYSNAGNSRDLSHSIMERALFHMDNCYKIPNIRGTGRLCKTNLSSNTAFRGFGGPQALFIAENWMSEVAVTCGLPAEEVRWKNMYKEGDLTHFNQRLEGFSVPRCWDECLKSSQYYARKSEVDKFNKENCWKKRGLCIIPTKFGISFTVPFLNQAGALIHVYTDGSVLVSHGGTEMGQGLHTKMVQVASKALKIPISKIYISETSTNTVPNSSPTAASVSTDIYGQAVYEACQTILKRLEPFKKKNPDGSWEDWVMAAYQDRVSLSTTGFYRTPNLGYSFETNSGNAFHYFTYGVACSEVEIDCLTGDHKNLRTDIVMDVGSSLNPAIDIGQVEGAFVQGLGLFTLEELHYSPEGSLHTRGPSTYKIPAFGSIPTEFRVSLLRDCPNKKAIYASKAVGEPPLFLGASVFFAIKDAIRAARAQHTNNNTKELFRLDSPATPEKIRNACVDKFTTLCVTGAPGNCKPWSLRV

hsPLA2-G-V = biological target: T3, hsPLA2-G-V (Homo sapiens, UniProt P39877); experiment: Anti-phospholipases colorimetric assay, hsPLA2-G-V; type: biochemical
T3 sequence (P39877 21-138): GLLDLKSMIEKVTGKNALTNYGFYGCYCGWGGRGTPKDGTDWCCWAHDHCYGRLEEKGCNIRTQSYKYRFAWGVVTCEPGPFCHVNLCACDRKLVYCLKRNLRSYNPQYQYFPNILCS
How it was run: as §2

HCT-116 cells = experiment: Cytotoxicity assay; type: cell-based; settings: Homo sapiens, HCT-116, 24 h, read-out: IC50 HCT-116 cell line of CRC
How it was run: as §3

hsPLA2-G-IIA = biological target: T4, hsPLA2-G-IIA (Homo sapiens, UniProt P14555); experiment: Anti-phospholipases colorimetric assay, hsPLA2-G-IIA; type: biochemical
T4 sequence (P14555 21-144): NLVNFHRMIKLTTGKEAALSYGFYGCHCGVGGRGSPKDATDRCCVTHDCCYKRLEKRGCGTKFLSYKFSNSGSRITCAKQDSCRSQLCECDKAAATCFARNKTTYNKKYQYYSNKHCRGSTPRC

thrombin = thrombin (Homo sapiens, UniProt P00734); experiment: Anti-proteases assay; type: biochemical
trypsin = biological target: T5, trypsin (Bos taurus, UniProt P00760); experiment: Anti-proteases assay; type: biochemical
T5 sequence (P00760 24-246): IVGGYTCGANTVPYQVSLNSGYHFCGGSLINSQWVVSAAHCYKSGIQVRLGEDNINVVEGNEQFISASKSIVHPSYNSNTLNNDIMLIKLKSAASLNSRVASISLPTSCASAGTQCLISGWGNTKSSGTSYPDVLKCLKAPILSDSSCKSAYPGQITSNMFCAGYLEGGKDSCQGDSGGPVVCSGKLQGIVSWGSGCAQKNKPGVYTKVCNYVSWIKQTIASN
How it was run: as §1

- IC50 (α-amylase): 264 ± 11 µM
Structure (SMILES): Cc1nc2ccc(Br)cc2c(=O)n1/N=C/c1ccc(C(=O)O)cc1 [Compound 3b, (E)-4-[(6-Bromo-2-methyl-4-oxo-4H-quinazolin-3-ylimino)methyl]benzoic acid]

- mean IC50 against Collagenase (collagenase): 57.83 ± 2.69 µg/mL
- IC50 (hsPLA2-G-X): 21.4 ± 2.31 µM
- IC50 (α-amylase): 375 ± 11.5 µM
Structure (SMILES): COc1cc(/C=N/n2c(C)nc3ccc(C)cc3c2=O)cc([N+](=O)[O-])c1O [Compound 3d, (E)-3-[(4-Hydroxy-3-methoxy-5-nitrobenzylidene)amino]-2,6-dimethylquinazolin-4(3H)-one]
- viability at 200 µg/mL (LoVo cells): 90.5 ± 3.54%

- IC50 (cathepsin-B): 132 µM
- IC50 (α-amylase): 310 ± 10 µM
- IC50 (α-glucosidase): 12.4 ± 0.83 µM
- IC50 (xanthine oxidoreductase): 7.34 ± 0.33 µM
Structure (SMILES): COc1ccc2cc(/C=N/n3c(C)nc4ccc(Br)cc4c3=O)ccc2c1 [Compound 3f, (E)-6-Bromo-3-[((6-methoxynaphthalen-2-yl)methylene)amino]-2-methylquinazolin-4(3H)-one]
- viability at 200 µg/mL (LoVo cells): 58 ± 4.24%

- IC50 (hsPLA2-G-V): 22.3 ± 0.92 µM
- IC50 (hsPLA2-G-X): 14.5 ± 0.92 µM
Structure (SMILES): COc1cc(/C=N/n2c(C)nc3ccc(Br)cc3c2=O)ccc1O [Compound 3g, (E)-6-Bromo-3-[(4-hydroxy-3-methoxybenzylidene)amino]-2-methyl-3H-quinazolin-4-one]
- viability at 200 µg/mL (LoVo cells): 16.8 ± 0.35%
- IC50 (LoVo cells): 206 ± 7.29 µM
- IC50 (HCT-116 cells): 285 ± 9.11 µM

- IC50 (α-amylase): 358 ± 4.95 µM
- IC50 (α-glucosidase): 13.7 ± 1.41 µM
Structure (SMILES): COc1cc(/C=N/n2c(C)nc3ccc(Br)cc3c2=O)ccc1OCc1ccc(Cl)cc1 [Compound 5, (E)-6-Bromo-3-{[4-(4-chlorobenzyloxy)-3-methoxybenzylidene]amino}-2-methyl-3H-quinazolin-4-one]

- IC50 (cathepsin-B): 31.5 µM
- IC50 (hsPLA2-G-IIA): 127 ± 2.12 µM
Structure (SMILES): Cc1nc2ccc(Cl)cc2c(=O)n1NC(=O)CCl [Compound 7b, 2-Chloro-N-(6-chloro-2-methyl-4-oxo-4H-quinazolin-3-yl)acetamide]

- IC50 (thrombin): 0.729 µM
- IC50 (trypsin): 1.78 µM
Structure (SMILES): Cc1nc2ccc(Cl)cc2c(=O)n1NC1=NC(=O)CS1 [Compound 8, 6-Chloro-2-methyl-3-(4-oxo-4,5-dihydrothiazol-2-ylamino)-3H-quinazolin-4-one]
- viability at 200 µg/mL (LoVo cells): 13.5 ± 0.71%
- IC50 (LoVo cells): 319 ± 11.4 µM
- IC50 (HCT-116 cells): 449 ± 11.5 µM

Structure (SMILES): O=c1c2ccccc2[nH]c(=S)n1-c1ccccc1 [Compound 9, 2-Mercapto-3-phenyl-3H-quinazolin-4-one]
- IC50 (hsPLA2-G-V): 151 ± 2.12 µM

- IC50 (hsPLA2-G-IIA): 13.8 ± 2.12 µM
- IC50 (hsPLA2-G-V): 14.7 ± 0.42 µM
Structure (SMILES): Cc1nc2ccccc2c(=O)n1NC(=O)CSc1nc2ccccc2c(=O)n1-c1ccccc1 [Compound 10, N-(2-Methyl-4-oxo-4H-quinazolin-3-yl)-2-(4-oxo-3-phenyl-3,4-dihydroquinazolin-2-ylsulfanyl)acetamide]
- viability at 200 µg/mL (LoVo cells): 22 ± 1.41%
- IC50 (LoVo cells): 273 ± 9.04 µM
- IC50 (HCT-116 cells): 230 ± 9.04 µM

- IC50 (α-amylase): 401 ± 6.36 µM
Structure (SMILES): COc1cc(NCC(=O)Nn2c(C)nc3ccc(Cl)cc3c2=O)cc(OC)c1OC [Compound 12, N-(6-Chloro-2-methyl-4-oxo-4H-quinazolin-3-yl)-2-(3,4,5-trimethoxyphenylamino)acetamide]

- IC50 (α-amylase): 407 ± 2.83 µM
Structure (SMILES): O=c1c(O)c(-c2ccc(O)c(O)c2)oc2cc(O)cc(O)c12 [Quercetin, quercetin, reference compound]
